Laboratory results reported in ChEMBL document CHEMBL2176911 (J Med Chem, 2012).
Activity calls are given as the source filed them. The calls are words filed in the database; no cut-off is given here.

Tests used:
[1] = Inhibition of CK2 at 1 uM after 30 mins
[2] = system: HT-22; test: Inhibition of GSK3-mediated […] phosphorylation in mouse HT22 cells at 0.01 to 10 uM after 24 hrs by Western blot analysis in presence of MG132; assay type: cell-based
[3] = target: Dual specificity tyrosine-phosphorylation-regulated kinase 1A (Mus musculus) (UniProt Q61214); test: Binding affinity to DYRK1A in mouse HT22 cell lysate by Western blot analysis; assay type: cell-free; details: HT-22
Outline: (§1)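 Bead pull-down from HT22 cell or mouse brain extracts, with ethanolamine beads lacking ligand as control. Specificity was tested by adding excess free inhibitor to the extracts before binding.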

[4] = target: T1, Dual specificity tyrosine-phosphorylation-regulated kinase 2 (Homo sapiens) (UniProt Q92630); test: Inhibition of human recombinant GST-tagged DYRK2 expressed in Escherichia coli using KKISGRLSPIMTEQ as substrate at 10 uM after 30 mins
T1 sequence (whole entry): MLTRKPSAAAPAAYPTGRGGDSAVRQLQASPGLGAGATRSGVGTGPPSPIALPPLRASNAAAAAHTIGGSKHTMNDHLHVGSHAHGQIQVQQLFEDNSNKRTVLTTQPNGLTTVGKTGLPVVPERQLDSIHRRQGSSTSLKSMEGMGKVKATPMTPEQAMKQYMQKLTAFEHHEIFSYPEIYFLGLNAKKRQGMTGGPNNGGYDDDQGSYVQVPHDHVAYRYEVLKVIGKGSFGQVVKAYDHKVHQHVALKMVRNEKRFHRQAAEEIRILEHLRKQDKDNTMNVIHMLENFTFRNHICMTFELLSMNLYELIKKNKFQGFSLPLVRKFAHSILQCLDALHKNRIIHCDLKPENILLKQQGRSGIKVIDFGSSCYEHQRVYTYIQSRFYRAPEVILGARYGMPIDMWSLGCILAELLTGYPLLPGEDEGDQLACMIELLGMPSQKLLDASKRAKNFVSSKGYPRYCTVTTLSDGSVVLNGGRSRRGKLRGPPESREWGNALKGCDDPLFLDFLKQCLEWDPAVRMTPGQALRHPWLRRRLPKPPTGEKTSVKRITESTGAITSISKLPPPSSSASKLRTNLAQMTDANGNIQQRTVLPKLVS

[5] = target: 1-phosphatidylinositol 3-phosphate 5-kinase (Mus musculus) (UniProt Q9Z1T6); test: Binding affinity to phosphatidylinositol-3-phosphate 5-kinase type 3 in mouse HT22 cell lysate by Western blot analysis; assay type: cell-free; details: HT-22; outline: as §1
Chain of 1-phosphatidylinositol 3-phosphate 5-kinase (Mus musculus) (Q9Z1T6 whole entry): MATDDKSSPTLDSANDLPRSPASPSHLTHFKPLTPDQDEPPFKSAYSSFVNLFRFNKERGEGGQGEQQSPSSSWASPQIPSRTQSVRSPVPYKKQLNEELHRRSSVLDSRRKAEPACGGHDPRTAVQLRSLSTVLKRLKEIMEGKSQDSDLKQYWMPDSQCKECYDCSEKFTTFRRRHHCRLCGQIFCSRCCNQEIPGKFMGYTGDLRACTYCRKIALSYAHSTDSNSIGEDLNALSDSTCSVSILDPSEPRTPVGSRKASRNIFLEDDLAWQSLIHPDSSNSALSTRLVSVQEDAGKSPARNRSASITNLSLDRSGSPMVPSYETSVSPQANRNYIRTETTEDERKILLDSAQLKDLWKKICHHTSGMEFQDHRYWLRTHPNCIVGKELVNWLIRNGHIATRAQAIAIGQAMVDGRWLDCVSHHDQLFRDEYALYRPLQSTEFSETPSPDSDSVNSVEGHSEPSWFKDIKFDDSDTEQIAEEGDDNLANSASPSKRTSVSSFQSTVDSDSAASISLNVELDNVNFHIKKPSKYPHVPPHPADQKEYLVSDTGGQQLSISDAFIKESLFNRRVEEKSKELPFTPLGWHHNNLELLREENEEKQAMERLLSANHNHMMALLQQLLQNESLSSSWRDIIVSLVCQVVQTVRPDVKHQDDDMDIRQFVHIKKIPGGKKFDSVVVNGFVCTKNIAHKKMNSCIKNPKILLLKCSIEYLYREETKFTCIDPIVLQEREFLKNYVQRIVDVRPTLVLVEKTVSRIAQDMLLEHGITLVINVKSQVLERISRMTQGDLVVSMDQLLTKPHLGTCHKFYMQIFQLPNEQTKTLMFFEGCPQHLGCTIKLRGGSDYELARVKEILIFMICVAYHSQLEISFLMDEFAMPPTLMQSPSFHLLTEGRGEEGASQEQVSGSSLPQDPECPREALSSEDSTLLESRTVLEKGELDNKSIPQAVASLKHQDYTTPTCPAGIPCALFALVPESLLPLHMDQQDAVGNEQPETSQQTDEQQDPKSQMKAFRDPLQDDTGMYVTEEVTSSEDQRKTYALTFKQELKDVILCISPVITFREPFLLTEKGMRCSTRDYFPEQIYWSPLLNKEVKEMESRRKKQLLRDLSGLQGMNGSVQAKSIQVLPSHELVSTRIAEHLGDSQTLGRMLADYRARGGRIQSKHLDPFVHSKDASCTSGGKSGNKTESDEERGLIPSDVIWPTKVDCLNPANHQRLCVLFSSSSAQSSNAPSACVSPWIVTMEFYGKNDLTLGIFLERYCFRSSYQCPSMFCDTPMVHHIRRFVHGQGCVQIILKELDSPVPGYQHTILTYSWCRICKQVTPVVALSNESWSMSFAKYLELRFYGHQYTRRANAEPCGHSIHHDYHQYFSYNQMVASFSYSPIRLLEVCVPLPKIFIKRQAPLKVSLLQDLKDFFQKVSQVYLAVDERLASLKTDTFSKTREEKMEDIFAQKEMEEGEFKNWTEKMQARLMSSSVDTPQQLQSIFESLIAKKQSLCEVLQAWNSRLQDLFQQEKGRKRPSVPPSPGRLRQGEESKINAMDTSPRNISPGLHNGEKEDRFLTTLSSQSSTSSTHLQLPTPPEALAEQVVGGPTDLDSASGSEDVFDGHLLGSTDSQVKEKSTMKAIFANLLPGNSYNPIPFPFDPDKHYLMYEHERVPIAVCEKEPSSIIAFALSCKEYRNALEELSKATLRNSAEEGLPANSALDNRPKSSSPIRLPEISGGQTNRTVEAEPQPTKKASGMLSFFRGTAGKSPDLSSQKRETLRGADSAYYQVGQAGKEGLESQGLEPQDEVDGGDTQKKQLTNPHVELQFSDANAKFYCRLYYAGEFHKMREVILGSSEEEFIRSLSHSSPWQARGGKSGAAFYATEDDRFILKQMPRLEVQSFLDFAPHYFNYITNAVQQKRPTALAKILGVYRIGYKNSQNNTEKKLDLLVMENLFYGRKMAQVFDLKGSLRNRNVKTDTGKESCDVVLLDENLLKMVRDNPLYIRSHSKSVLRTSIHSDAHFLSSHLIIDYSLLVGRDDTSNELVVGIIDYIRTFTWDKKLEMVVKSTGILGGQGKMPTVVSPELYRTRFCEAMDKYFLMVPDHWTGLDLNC

[6] = target: Serine/threonine-protein kinase pim-3 (Homo sapiens) (UniProt Q86V86); test: Inhibition of human recombinant His6-tagged PIM3 expressed in Sf21 cells using RSRHSSYPAGT as substrate at 1 uM after 30 mins
[7] = Inhibition of pig […] isolated from brain using RRKHAAIGpSAYSITA as substrate and [gamma33P]ATP after 30 mins by scintillation couting; design: species or system Sus scrofa
Outline: (§2)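 Panel of purified kinases (recombinant from several species plus native enzymes), each assayed radiometrically over a range of inhibitor concentrations; IC50 in μM calculated from the dose-response curves.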

[8] = Inhibition of CK2 at 10 uM after 30 mins
[9] = target: Casein kinase II subunit alpha' (Mus musculus) (UniProt O54833); test: Binding affinity to CK2 alpha' subunit in mouse brain homogenate by Western blot analysis; assay type: tissue-based; outline: as §1
Chain of Casein kinase II subunit alpha' (Mus musculus) (O54833 whole entry): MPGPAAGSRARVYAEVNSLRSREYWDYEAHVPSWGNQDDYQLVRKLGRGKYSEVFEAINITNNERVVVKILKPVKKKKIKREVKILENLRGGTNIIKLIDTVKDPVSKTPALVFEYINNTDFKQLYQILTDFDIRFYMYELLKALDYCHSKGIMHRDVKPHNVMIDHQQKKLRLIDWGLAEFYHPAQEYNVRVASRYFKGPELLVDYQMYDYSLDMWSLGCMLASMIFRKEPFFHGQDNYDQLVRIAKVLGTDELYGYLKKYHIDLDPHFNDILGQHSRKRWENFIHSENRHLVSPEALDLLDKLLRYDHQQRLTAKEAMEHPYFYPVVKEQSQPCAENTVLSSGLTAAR

[10] = target: Glycogen synthase kinase-3 (Sus scrofa, UniProt B2LUN4+I6LNT8); test: Inhibition of pig GSK3alpha/beta isolated from brain using YRRAAVPPSPSLSRHSSPHQ-phosphoS-EDEEE as substrate and [gamma33P]ATP after 30 mins by scintillation counting; outline: as §2
[11] = target: Homeodomain-interacting protein kinase 3 (Homo sapiens, UniProt Q9H422); test: Binding affinity to HIPK3
[12] = system: HT-22; test: Downregulation of DYRK1A expression in mouse HT22 cells after 4 hrs by Western blot analysis; assay type: functional, cell-based
[13] = Binding affinity to casein kinase 2
[14] = target: Casein kinase II subunit alpha (Mus musculus, UniProt Q60737); test: Binding affinity to CSNK2A1 in mouse brain homogenate after 3 hrs by competition affinity chromatographic analysis; assay type: tissue-based
Chain of Casein kinase II subunit alpha (Q60737 whole entry): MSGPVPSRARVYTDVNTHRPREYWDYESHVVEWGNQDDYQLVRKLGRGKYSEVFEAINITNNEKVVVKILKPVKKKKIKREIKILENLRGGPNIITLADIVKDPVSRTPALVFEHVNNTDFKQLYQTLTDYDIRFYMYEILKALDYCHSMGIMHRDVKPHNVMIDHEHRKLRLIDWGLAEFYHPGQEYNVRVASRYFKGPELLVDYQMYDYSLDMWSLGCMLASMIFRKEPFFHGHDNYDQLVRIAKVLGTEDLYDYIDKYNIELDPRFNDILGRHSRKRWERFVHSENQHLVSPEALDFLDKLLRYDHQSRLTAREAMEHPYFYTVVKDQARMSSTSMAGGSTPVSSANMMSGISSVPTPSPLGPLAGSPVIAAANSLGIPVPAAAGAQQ
Outline: (§3)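 Mouse brain lysate applied to a KinAffinity matrix of mixed immobilized broad-spectrum kinase inhibitors at highest loading density, with increasing concentrations of free inhibitor added. […] Separate titrations of the immobilized ligands gave BC50 values.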

[15] = system: HT-22; test: Binding affinity to GSK3beta2 in mouse HT22 cell lysate by Western blot analysis; assay type: cell-free; outline: as §1
[16] = target: Cyclin-dependent kinase 2/cyclin A (Homo sapiens, UniProt P24941); test: Inhibition of CDK2/cyclin A using [gamma33P]ATP after 30 mins by scintillation counting; assay type: protein-complex assay; outline: as §2
[17] = target: Casein kinase II subunit alpha' (Mus musculus) (UniProt O54833); test: Binding affinity to CK2 alpha' subunit in mouse HT22 cell lysate by Western blot analysis; assay type: cell-free; details: HT-22; outline: as §1
[18] = system: HT-22; test: Binding affinity to GSK3beta1 in mouse HT22 cell lysate by Western blot analysis; assay type: cell-free; outline: as §1
[19] = target: Mitogen-activated protein kinase 1 (Rattus norvegicus, UniProt P63086); test: Inhibition of rat recombinant ERK2 using Ets1 as substrate and [gamma33P]ATP as substrate after 30 mins by scintillation counting; outline: as §2
[20] = target: Cyclin-dependent kinase 7/ cyclin H (Homo sapiens, UniProt P50613); test: Inhibition of human recombinant CDK7/cyclin H expressed in insect cell using YSPTSPSYSPTSPSYSPTSPSKKKK as substrate and [gamma33P]ATP after 30 mins by scintillation counting; outline: as §2
Chain of Cyclin-dependent kinase 7/ cyclin H (P51946 whole entry): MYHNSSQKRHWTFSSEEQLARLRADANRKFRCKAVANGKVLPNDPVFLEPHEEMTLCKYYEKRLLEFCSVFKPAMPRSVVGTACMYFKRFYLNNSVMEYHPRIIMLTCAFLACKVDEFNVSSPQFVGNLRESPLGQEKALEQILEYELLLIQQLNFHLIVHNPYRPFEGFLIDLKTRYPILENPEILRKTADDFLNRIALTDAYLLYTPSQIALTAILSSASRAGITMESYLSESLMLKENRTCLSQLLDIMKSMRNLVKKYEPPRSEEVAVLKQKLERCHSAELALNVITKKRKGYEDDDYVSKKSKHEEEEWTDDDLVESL
Chain of Cyclin-dependent kinase 7/ cyclin H (P50613 whole entry): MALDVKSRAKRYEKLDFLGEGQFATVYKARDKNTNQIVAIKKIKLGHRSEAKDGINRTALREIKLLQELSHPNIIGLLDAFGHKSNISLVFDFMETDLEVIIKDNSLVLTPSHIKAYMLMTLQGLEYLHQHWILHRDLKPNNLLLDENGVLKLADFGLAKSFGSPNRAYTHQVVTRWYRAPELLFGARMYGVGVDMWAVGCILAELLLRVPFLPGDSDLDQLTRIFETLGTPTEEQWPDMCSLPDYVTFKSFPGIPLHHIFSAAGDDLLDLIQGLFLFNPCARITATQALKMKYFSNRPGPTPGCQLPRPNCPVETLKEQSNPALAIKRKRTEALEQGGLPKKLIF

[21] = target: Homeodomain-interacting protein kinase 2 (Homo sapiens) (UniProt Q9H2X6); test: Inhibition of human recombinant GST-tagged HIPK2 expressed in Escherichia coli at 1 uM after 30 mins
Chain of Homeodomain-interacting protein kinase 2 (Homo sapiens) (Q9H2X6 whole entry, looked up): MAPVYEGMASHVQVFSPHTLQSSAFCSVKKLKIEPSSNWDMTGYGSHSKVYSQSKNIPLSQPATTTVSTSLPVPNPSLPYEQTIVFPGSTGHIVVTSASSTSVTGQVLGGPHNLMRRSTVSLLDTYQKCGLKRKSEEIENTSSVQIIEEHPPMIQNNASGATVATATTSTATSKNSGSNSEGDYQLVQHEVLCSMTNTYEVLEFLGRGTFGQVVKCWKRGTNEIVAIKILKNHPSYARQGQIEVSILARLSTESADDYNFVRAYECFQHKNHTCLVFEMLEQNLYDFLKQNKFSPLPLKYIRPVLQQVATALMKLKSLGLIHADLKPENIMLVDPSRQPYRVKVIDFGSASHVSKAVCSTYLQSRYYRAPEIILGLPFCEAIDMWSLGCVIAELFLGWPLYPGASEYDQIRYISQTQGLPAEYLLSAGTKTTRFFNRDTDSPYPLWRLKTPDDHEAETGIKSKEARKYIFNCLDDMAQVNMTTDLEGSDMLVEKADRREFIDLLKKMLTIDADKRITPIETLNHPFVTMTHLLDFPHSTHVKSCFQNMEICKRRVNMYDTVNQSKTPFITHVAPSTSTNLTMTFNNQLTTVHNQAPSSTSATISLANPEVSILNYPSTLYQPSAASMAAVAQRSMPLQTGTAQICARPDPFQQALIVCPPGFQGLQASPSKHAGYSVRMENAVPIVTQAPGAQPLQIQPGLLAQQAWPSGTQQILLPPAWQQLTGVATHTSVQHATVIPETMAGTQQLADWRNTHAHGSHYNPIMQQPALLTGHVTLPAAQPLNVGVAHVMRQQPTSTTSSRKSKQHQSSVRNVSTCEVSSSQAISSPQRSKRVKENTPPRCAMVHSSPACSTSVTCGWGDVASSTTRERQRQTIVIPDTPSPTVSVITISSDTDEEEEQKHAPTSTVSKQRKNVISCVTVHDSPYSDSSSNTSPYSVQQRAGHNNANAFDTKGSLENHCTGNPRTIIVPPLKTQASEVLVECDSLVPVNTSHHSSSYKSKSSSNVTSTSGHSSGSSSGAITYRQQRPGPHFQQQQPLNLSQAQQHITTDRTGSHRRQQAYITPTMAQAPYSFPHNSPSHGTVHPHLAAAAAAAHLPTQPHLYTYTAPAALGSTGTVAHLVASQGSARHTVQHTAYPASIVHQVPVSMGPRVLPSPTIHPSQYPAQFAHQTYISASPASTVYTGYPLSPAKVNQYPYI

[22] = system: Brain; test: Toxicity against CD Sprague-Dawley rat brain expressing human APP at 0.03 to 3 uM after 3 hrs by fluorescence microscopic analysis; assay type: tissue-based; details: in vivo
[23] = Inhibition of Plasmodium falciparum recombinant GSK3 expressed in Escherichia coli using YRRAAVPPSPSLSRHSSPHQ-phosphoS-EDEEE as substrate and [gamma33P]ATP after 30 mins by scintillation counting; outline: as §2
[24] = target: Dual specificity tyrosine-phosphorylation-regulated kinase 1A (Mus musculus, UniProt Q61214); test: Binding affinity to DYRK1A in mouse brain homogenate after 3 hrs by competition affinity chromatographic analysis; assay type: tissue-based; outline: as §3
[25] = target: 1-phosphatidylinositol 3-phosphate 5-kinase (Mus musculus, UniProt Q9Z1T6); test: Binding affinity to phosphatidylinositol-3-phosphate 5-kinase type 3 in mouse brain homogenate after 3 hrs by competition affinity chromatographic analysis; assay type: tissue-based; outline: as §3
Chain of 1-phosphatidylinositol 3-phosphate 5-kinase (Q9Z1T6 whole entry): as the sequence (Q9Z1T6 whole entry) above

[26] = target: 1-phosphatidylinositol 3-phosphate 5-kinase (Mus musculus) (UniProt Q9Z1T6); test: Binding affinity to phosphatidylinositol-3-phosphate 5-kinase type 3 in mouse brain homogenate by Western blot analysis; assay type: tissue-based; outline: as §1
[27] = target: Dual specificity tyrosine-phosphorylation-regulated kinase 1A (Mus musculus) (UniProt Q61214); test: Inhibition of DYRK1A in mouse HT22 cells at 10 uM after 4 hrs; assay type: cell-based; details: HT-22
[28] = system: HT-22; test: Neuroprotective activity against glutamate-induced toxicity in mouse HT22 cells at 10 to 20 uM up to 48 hrs by MTS assay; assay type: functional, cell-based
[29] = system: HT-22; test: Inhibition of GSK3 isolated from mouse HT22 cells; assay type: cell-free
[30] = target: Homeodomain-interacting protein kinase 2 (Homo sapiens) (UniProt Q9H2X6); test: Inhibition of human recombinant GST-tagged HIPK2 expressed in Escherichia coli at 10 uM after 30 mins
[31] = system: HT-22; test: Neuroprotective activity against glutamate-induced toxicity in mouse HT22 cells after 24 hrs by MTS assay; assay type: functional, cell-based

O=C1NC(Nc2ccccc2)=N/C1=C\c1ccc2c(c1)OCO2
inhibition [1]: Active
inhibition [2]: inactive
Activity [3]: Active
inhibition [4]: Active
Activity [5]: Active
inhibition [6]: Active
IC50 [7]: 30 µM
inhibition [8]: Active
Activity [9]: Active
IC50 [10]: 0.41 µM
Kd [11]: 0.23 µM
Activity [12]: inactive
Activity [13]: Active
Kd(free) [14]: 0.326 µM
Activity [15]: Active
IC50 [16]: > 30 µM
Activity [17]: Active
Activity [18]: Active
IC50 [19]: > 30 µM
IC50 [20]: > 10 µM
inhibition [21]: Active
Activity [22]: Non-toxic
IC50 [23]: > 10 µM
Kd(free) [24]: 0.065 µM
Kd(free) [25]: 6.01 µM
Activity [26]: Active
inhibition [27]: Active
Activity [28]: Active
inhibition [29]: inactive
inhibition [30]: Active
Activity [31]: Dose-dependent effect
